The list is not random: actives were taken first. Their share in the collection is about 1.8%.
DAGLB inhibitor – DAGLB lipase inhibitors, primary screen, biochemical, fluorescence, HTS; HEK293T DAGLB membrane lysate, EnzChek fluorogenic substrate; inhibition, % at 5.17 µM; actives 0.059% (n = 340,000); Diacylglycerol lipase-beta (Homo sapiens), Q8NCG7; AID 504411, 2011; in the data active means inhibition above about 34%;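 further: 0% = enzyme with vehicle and 100% = wells lacking enzyme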
Target sequence (Q8NCG7 whole entry, looked up): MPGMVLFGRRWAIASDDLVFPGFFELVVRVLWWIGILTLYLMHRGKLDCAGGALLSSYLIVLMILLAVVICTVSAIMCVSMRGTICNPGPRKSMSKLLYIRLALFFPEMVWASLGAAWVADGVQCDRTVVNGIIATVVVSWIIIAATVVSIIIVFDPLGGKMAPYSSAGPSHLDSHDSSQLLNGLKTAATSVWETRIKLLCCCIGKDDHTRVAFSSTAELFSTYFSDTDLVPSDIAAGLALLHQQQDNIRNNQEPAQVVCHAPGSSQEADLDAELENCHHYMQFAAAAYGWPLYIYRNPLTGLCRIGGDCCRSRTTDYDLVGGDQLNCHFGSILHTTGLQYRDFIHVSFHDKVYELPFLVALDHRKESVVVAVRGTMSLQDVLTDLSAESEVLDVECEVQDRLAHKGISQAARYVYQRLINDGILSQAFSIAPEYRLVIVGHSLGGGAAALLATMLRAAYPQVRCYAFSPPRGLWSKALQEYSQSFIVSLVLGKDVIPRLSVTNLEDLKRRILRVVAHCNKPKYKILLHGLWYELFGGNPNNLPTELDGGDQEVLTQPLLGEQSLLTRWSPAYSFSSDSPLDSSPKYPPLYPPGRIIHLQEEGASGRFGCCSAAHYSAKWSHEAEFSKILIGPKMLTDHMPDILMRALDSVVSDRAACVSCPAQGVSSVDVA
SKN-1 inh – suppressors of acrylamide-induced Pgst-4::GFP reporter in worms, primary screen, SKN-1 inhibitor project, whole organism, uHTS, GFP/RFP fluorescence ratio, strain VP596; C. elegans VP596 Pgst-4::GFP/RFP ratio, 24 h; inhibition, % at 21.8 µM; actives 0.49% (n = 360,000);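 active means interference check ratio from 0.5 to 1.5 plus GFP to RFP signal ratio inhibition reaching or exceeding a fixed threshold, cut at about 30% in these data, passing the limit was not always enough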
MT1-MMP act inh – blockers of MT1-MMP proenzyme processing, primary screen, HT1080 RFP-PRO-GFP cells, GFP/RFP fluorescence; actives 0.061% (n = 360,000); GFP/RFP ratio change, % at 20 µM; GFP/RFP ratio fluorescence, overnight; percent of plate control window, DMSO zero;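 active means GFP/RFP ratio change of at least 30% with cell ATP level not reduced by more than half and red fluorescence within 50% of control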
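Test system: HT1080 RFP-PRO-GFP cells; Benchmarks: DMSO and RFP-L50D-GFP cell wells; Timing: cells overnight before dosing, compound overnight, 37 °C, 5% CO2; Compound: one 20 µM compound dose with 1% DMSO; Read-out: GFP/RFP fluorescence ratio.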
iPSC survival up – enhancers of single-cell hiPSC survival, primary screen, ATPlite luminescence; 100% = ROCK inhibitor wells, 0% = DMSO; AID 602274, 2012; actives 0.044% (n = 360,000); survival enhancement, % at 20 µM; in the data active means survival enhancement above about 18%;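 further: cells exposed to compounds for 16 hours before the ATP read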
Ecoli rRNA inh – reduced GFP signal of wild-type E. coli, primary screen, bacterial rRNA inhibitor project, GFP/RFP fluorescence, OD600, single point; actives 1.6% (n = 350,000); E. coli WT GFP vs humanized-ribosome RFP mutants, 24 h; hits give low values; DMSO median 0, no signal -100; GFP signal change (wild-type ribosome), % (test concentration not listed);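 active means significant combined selectivity score with lowered wild-type GFP, culture density cut under 30%, mutant RFP and density less affected; inactive means any of these conditions unmet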
Cneo AK release – Cryptococcus neoformans cell lysis inducers, primary screen, AK release luminescence, single concentration. actives 0.2% (n = 360,000). C. neoformans lysis, adenylate kinase release luminescence, 4 h; normalised: neutral wells 0, clomiphene wells 100. lysis activity, % at 15 µM. AID 651654, 2012;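 active means mean lysis activity across replicates of at least 80%, whatever share of replicates individually reach that level; inactive means mean lysis activity below 80%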
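Assay system: log-phase C. neoformans yeast / Quantity: yeast cell density of 5 × 10^6 cells/mL / Medium: fresh YPD growth medium / Compound: single dose / Timing: static 4 h at 37 °C with compound, 1 h detection / Measured by: adenylate kinase release luminescence / Read-out: lysis from increased AK signal / Benchmarks: Clomiphene as positive lysis control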
* = called active by the depositor; / = not tested or not shown; ! = not confirmed by another sample.

SMILES	DAGLB inhibitor	SKN-1 inh	MT1-MMP act inh	iPSC survival up	Ecoli rRNA inh	Cneo AK release
COc1ccc(NC(=O)CCN(c2ccc(OC)cc2)S(=O)(=O)c2ccc(C)c(C)c2)cc1	-9	12	-1	-2	-27*	3
COc1ccc(NC(=O)N(C)C[C@@H]2Oc3ccc(NC(=O)Nc4c(C)noc4C)cc3CC(=O)N([C@@H](C)CO)C[C@@H]2C)cc1	/	/	/	/	0	-1
COC(=O)C1C2CC3c4[nH]c5cc(OC)ccc5c4CCN3CC2CC(O)C1OC (stereo not drawn)	-3	7	-4	3	/	3
CCn1c(C)c(C2=CCN(S(=O)(=O)c3ccccc3)CC2)c2ccccc21	-3	54*	0	0	/	0
C[C@@H]1CN([C@@H](C)CO)C(=O)c2cc(NC(=O)Nc3ccc4c(c3)OCO4)ccc2O[C@H]1CN(C)Cc1ccc(Oc2ccccc2)cc1	/	/	/	/	1	89*
C[C@H]1CN([C@@H](C)CO)S(=O)(=O)c2ccc(-c3cncnc3)cc2O[C@@H]1CN(C)C(=O)C1CCCCC1	/	/	/	/	3	56
C[C@@H]1CCCCO[C@H](CN(C)C(=O)NC2CCCCC2)[C@@H](C)CN([C@H](C)CO)C(=O)c2cc(NS(=O)(=O)c3cn(C)cn3)ccc2O1	/	/	/	/	3	/
CCc1nc2ccccc2n1CC(=O)N(C(C)CC)C1CCS(=O)(=O)C1 (stereo not drawn)	-1	47*	-2	-2	/	2
Cc1cc(Cn2nnc(-c3ccc(Br)cc3)n2)cc(C)c1O	-6	-7	4	0	1	0
COc1ccc(C2c3ccc4ccccc4c3Oc3ncn(CCCO)c(=N)c32)cc1OC (stereo not drawn)	2	-2	1	-1	-20*	/
CC(OC(=O)c1ccc(Cl)c(S(=O)(=O)Nc2ccc(F)cc2)c1)C(=O)NC(N)=O (stereo not drawn)	4	7	0	0	-26*	4
Clc1ccccc1N=C1NN=C(c2cccs2)CS1	-5	15	-6	0	-32*	-8
Cn1cnc(S(=O)(=O)N2CCCCN3[C@@H](CO)[C@@H](c4ccc(C#CC5CC5)cc4)[C@@H]3C2)c1	/	/	/	/	/	1
CN(C)CCCN(Cc1ccccc1)C(=S)Nc1ccc(F)c(Cl)c1	1	-15	-5	-1	-46*	0
N/C(=N\OC(=O)c1cccc(Cl)c1)c1ccncc1	-1	19	1	-1	19	/
CCCC(=O)N1CC2(CN(C(=O)C3CCC3)C2)c2c(n(C)c3cc(OC)ccc23)[C@H]1CO	/	/	/	/	-2	/
Cc1ccc(NC(=O)O/N=C/c2ccc(F)cc2)cc1	-1	12	-4	0	1	-2
CN(C)CCCN(C(=O)c1ccc(S(=O)(=O)N(C)Cc2ccccc2)cc1)c1nc2c(F)cccc2s1	4	-8	3	0	-33*	0
O=C(Nc1cccc2cccnc12)c1ccc(Br)cc1Br	-7	-11	0	0	/	3
Cc1cccc(C#Cc2ccccc2)n1	-3	46*	0	-2	-49	-1
O=c1[nH]c2ccccc2cc1CN(Cc1cccnc1)S(=O)(=O)c1ccc([N+](=O)[O-])cc1	2	18	-2	0	-21*	0
CN(C)S(=O)(=O)N(CC(=O)N1CCC(Cc2ccccc2)CC1)c1ccccc1	-4	7	7	-1	-12	0
Cc1cc([N+](=O)[O-])ccc1NCc1ccccc1	-9	37*	-1	-1	/	-12
CCOc1ccc([C@@H]2CC=C(C(=O)O)CN2S(=O)(=O)c2ccc(C)cc2)cc1	3	10	3	2	-26*	-1
C[C@H]1CN([C@@H](C)CO)C(=O)c2cc(-c3cccnc3)cnc2O[C@H]1CN(C)Cc1ccccc1	/	/	/	/	2	/
SMILES	DAGLB inhibitor	SKN-1 inh	MT1-MMP act inh	iPSC survival up	Ecoli rRNA inh	Cneo AK release
Oc1ccc(-c2cnc3ccccc3n2)cc1	-7	-7	/	-1	10	/
CCCn1c(=S)[nH]c2cc(Cl)ccc21	-2	8	1	-1	-2	151*
COc1ccccc1NC(=O)CSc1nnnn1Cc1ccccc1	-3	8	0	1	-29*	-3
O=C1NC[C@H](CCCCN2C[C@H](Cc3ccc(O)cc3)N(CCC3CCCCC3)C(=O)C2=O)N(CCc2ccc(O)cc2)C1=O	/	-8	-4	0	-25*	/
CC(C)NC(=O)Nc1ccc2c(c1)C(=O)N([C@@H](C)CO)C[C@@H](C)[C@@H](CN(C)C(=O)NC(C)C)OCCCC[C@@H](C)O2	/	/	/	/	-2	113*
O=C(/C=C/c1ccc(O)c(O)c1)c1ccccc1O	16	13	-8	0	-32*	-5
CCOC(=O)C1CCN(C2=C(NS(=O)(=O)c3ccc(Br)cc3)C(=O)c3ccccc3C2=O)CC1	30	23	3	0	-38*	-1
Cc1ccc(/C=N/Nc2nnc(Cl)c3ccccc23)cc1	-11	13	-14	-4	-11	-4
COc1ccc(N(C)S(=O)(=O)c2cccc(C(=O)Nc3ccc(N4CCOCC4)cc3)c2)cc1	3	8	1	-1	-21*	0
O=C(NCC1CC1)[C@H]1[C@H](CO)[C@H]2Cn3c(ccc(-c4cccnc4)c3=O)[C@@H]1N2Cc1nccs1	/	/	/	/	-1	1
COC(=O)C1=CN(Cc2ccc(OC)cc2)C=C(C(=O)OC)C1c1cc(OC)c(OC)c(OC)c1	-1	-10	-5	0	/	-1
C/C(=N\NC(=O)c1cc(-c2ccc(Br)s2)[nH]n1)c1ccncc1	-3	-12	1	1	-18	5
C(=C\c1nc(-c2ccncc2)no1)/c1ccccc1	-8	79*	0	0	-15	0
CC(C)NC(=O)Nc1ccc2c(c1)CC(=O)N(C)C[C@@H](C)[C@@H](CN(C)S(C)(=O)=O)O2	/	/	/	/	0	/
O=C(c1ccncc1)N1CC2(C1)[C@H](c1ccccc1)[C@@H](CO)N2CC1CCCC1	/	/	/	/	2	/

From PubChem
